Tests used:
Assay type in all cases: functional
[1] = Effect of compound on modification of deoxy form of hemoglobin was expressed as percent modification at 5 mM concentration
Summary of the method: (§1)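 Human hemoglobin A (1.0 mM) treated with reagent in 0.1 M Tris-HCl buffer, pH 7.3, at 37 °C for 2 h. Extent of modification and oxygen affinity (p50, mm) then determined by a previously described method; p50 read with and without inositol hexaphosphate. Reagent concentration uncertain for some compounds owing to incomplete solubility.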

[2] = Effect of compound on modification of oxy form of hemoglobin was expressed as percent modification at 10 mM concentration; summary of the method: as §1
[3] = Effect of compound on oxygen affinity, was expressed as P50 (mmHg) at 10 mM concentration in the absence of Inositol hexa phosphate (IHP)
Summary of the method: (§2)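 Hemoglobin A (1.0 mM) incubated with carbamate reagent in 0.1 M Tris-HCl, pH 7.3, at 37 °C for 2 h. Extent of modification and oxygen affinity (p50, mmHg) then measured by a previously described method. Oxygen binding was read with and without inositol hexaphosphate. At 10 mM, reagent concentration is uncertain for some compounds because of incomplete solubility.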

[4] = Effect of compound on oxygen affinity, was expressed as P50 (mmHg) at 10 mM concentration in the presence of 2 mM Inositol hexa phosphate (IHP); summary of the method: as §2
[5] = Effect of compound on oxygen affinity, was expressed as P50 (mmHg) at 5 mM concentration in the absence of Inositol hexa phosphate (IHP); summary of the method: as §1
[6] = Effect of compound on modification of oxy form of hemoglobin was expressed as percent modification at 5 mM concentration; summary of the method: as §1
[7] = Effect of compound on oxygen affinity, was expressed as P50 (mmHg) at 5 mM concentration in the presence of Inositol hexa phosphate (IHP); summary of the method: as §1
[8] = Effect of compound on oxygen affinity, expressed as P50 (mmHg) at 5 mM concentration in the presence of Inositol hexa phosphate (IHP); summary of the method: as §2
[9] = Effect of compound on oxygen affinity, expressed as P50 (mmHg) at 10 mM concentration in the presence of 2 mM Inositol hexa phosphate (IHP); summary of the method: as §2
[10] = Effect of compound on modification of oxy form of hemoglobin expressed as percent modification at 5 mM concentration; summary of the method: as §2
[11] = Effect of compound on modification of oxy form of hemoglobin expressed as percent modification at 10 mM concentration; summary of the method: as §2
[12] = Effect of compound on oxygen affinity, expressed as P50 (mmHg) at 10 mM concentration in the absence of Inositol hexa phosphate (IHP); summary of the method: as §2
[13] = Effect of compound on oxygen affinity, expressed as P50 (mmHg) at 5 mM concentration in the absence of Inositol hexa phosphate (IHP); summary of the method: as §2
[14] = Effect of compound on modification of deoxy form of hemoglobin expressed as percent modification at 5 mM concentration; summary of the method: as §2
[15] = Effect of compound on modification of oxy form of hemoglobin was expressed as percent modification at 10 mM concentration, concentration is uncertain due to incomplete solubility; summary of the method: as §2

SMILES: NC(=O)Oc1ccccc1C(=O)O
- Modification of hemoglobin [1]: 58%
- Modification of hemoglobin [2]: 94%
- P50 [3]: 6 mmHg
- P50 [4]: 22 mmHg
- P50 [5]: 6 mmHg
- Modification of hemoglobin [6]: 62%
- P50 [7]: 33 mmHg

SMILES: NC(=O)Oc1ccccc1
- P50 [8]: 39 mmHg
- P50 [9]: 30 mmHg
- Modification of hemoglobin [10]: 44%
- Modification of hemoglobin [11]: 67%
- P50 [12]: 5 mmHg
- P50 [13]: 6 mmHg
- Modification of hemoglobin [14]: 40%

SMILES: CN(C)C(=O)Oc1c(Br)cc(Br)cc1C(=O)OCc1ccccc1
- Modification of hemoglobin [1]: 0%
- Modification of hemoglobin [2]: 0%
- P50 [3]: 7 mmHg
- P50 [4]: 41 mmHg
- P50 [5]: 6 mmHg
- Modification of hemoglobin [6]: 0%
- P50 [7]: 41 mmHg

SMILES: CN(C)C(=O)Oc1ccccc1C(=O)O
- P50 [3]: 6 mmHg
- P50 [4]: 42 mmHg
- Modification of hemoglobin [15]: 0%

SMILES: COC(=O)c1ccccc1OC(N)=O
- Modification of hemoglobin [1]: 52%
- Modification of hemoglobin [2]: 83%
- P50 [3]: 6 mmHg
- P50 [4]: 25 mmHg
- P50 [5]: 6 mmHg
- Modification of hemoglobin [6]: 54%
- P50 [7]: 35 mmHg

SMILES: COC(=O)c1ccc(OC(N)=O)cc1
- Modification of hemoglobin [1]: 58%
- Modification of hemoglobin [2]: 89%
- P50 [3]: 6.5 mmHg
- P50 [4]: 23 mmHg
- P50 [5]: 6 mmHg
- Modification of hemoglobin [6]: 61%
- P50 [7]: 33 mmHg

SMILES: CN(C)C(=O)Oc1ccccc1C(=O)OCc1ccccc1
- Modification of hemoglobin [1]: 0%
- Modification of hemoglobin [2]: 0%
- P50 [3]: 6 mmHg
- P50 [4]: 44 mmHg
- P50 [5]: 6 mmHg
- Modification of hemoglobin [6]: 0%
- P50 [7]: 42 mmHg

SMILES: NC(=O)Oc1ccccc1C(=O)OCc1ccccc1
- Modification of hemoglobin [1]: 46%
- P50 [5]: 6 mmHg
- Modification of hemoglobin [6]: 45%
- P50 [7]: 37.5 mmHg

From ChEMBL document CHEMBL1123749, “O-carbamoylsalicylates: agents for modification of hemoglobins” (J Med Chem, 1987)
